Data set [1] deals with T1, Metabotropic glutamate receptor 2 (Rattus norvegicus, UniProt P31421). In words: Agonist activity at rat mGlu2. In kind it is functional.
For data set [2], the target named is T2, Metabotropic glutamate receptor 3 (Rattus norvegicus, UniProt P31422). In words: Agonist activity at rat mGlu3. In kind it is functional.
A short description of data set [3]: Cmax in C57BL/6 mouse plasma at 10 mg/kg, iv measured after 0.25 hrs by LC-MS/MS analysis. Type of data set: ADME, organism-based. In short, it runs like this:
(§1)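 Mice given a single 10 mg/kg IV dose; plasma and brain concentrations sampled at 0.25, 1.0 and 4.0 h, means ± error per timepoint.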

A short description of data set [4]: Cmax in C57BL/6 mouse plasma at 10 mg/kg, iv measured after 1 hr by LC-MS/MS analysis. In kind it is ADME, organism-based. The procedure, abridged:
as §1

The nature of data set [5]: Cmax in C57BL/6 mouse plasma at 10 mg/kg, iv measured after 4 hrs by LC-MS/MS analysis. Type of data set: ADME, organism-based. The procedure, abridged:
as §1

Data set [6] can be described thus: Cmax in C57BL/6 mouse brain at 10 mg/kg, iv measured after 0.25 hrs by LC-MS/MS analysis. In kind it is ADME, organism-based. In short, it runs like this: as §1
A short description of data set [7]: Cmax in C57BL/6 mouse brain at 10 mg/kg, iv measured after 1 hrs by LC-MS/MS analysis. Type of data set: ADME, organism-based. The procedure, abridged: as §1
The nature of data set [8]: Cmax in C57BL/6 mouse brain at 10 mg/kg, iv measured after 4 hrs by LC-MS/MS analysis. Type of data set: ADME, organism-based. The procedure, abridged: as §1
Data set [9] can be described thus: Half life in C57BL/6 mouse plasma at 10 mg/kg, iv by LC-MS/MS analysis. Type of data set: ADME, organism-based. The procedure, abridged:
as §1

Data set [10] is described as follows: Unbound brain to plasma concentration ratio in C57BL/6 mouse at 10 mg/kg, iv […] by LC-MS/MS analysis. In kind it is ADME, organism-based. The conditions noted are these: read-out: K(p,uu,brain).
Data set [11] deals with Metabotropic glutamate receptor 1 (Rattus norvegicus) (UniProt P23385). In words: Antagonist activity at rat mGlu1 transfected in HEK293 cells by IP-one HTRF assay. Type of data set: functional, cell-based. The procedure, abridged:
(§2)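 HEK293 cells transiently electroporated with rat receptor plasmid plus EAAC1 Glu transporter, plated 150 000 cells/well on polyornithine, serum-free Glutamax DMEM ≥2 h before assay. At 24 h, washed in Krebs buffer and stimulated 30 min with compound in 50 mM LiCl. IP1 read by HTRF, at least duplicates, EC50 from 2–5 experiments.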

The target in data set [12] is Metabotropic glutamate receptor 2 (Rattus norvegicus) (UniProt P31421). Put plainly: Antagonist activity at rat mGlu2 transfected in HEK293 cells co-transfected with chimeric Gqi9 incubated for 30 mins by IP-one HTRF assay. In kind it is functional, cell-based. Background: Time-resolved FRET reads energy transfer from a long-lived donor to a nearby acceptor.
The target of data set [13] is Metabotropic glutamate receptor 3 (Rattus norvegicus) (UniProt P31422). In words: Antagonist activity at rat mGlu3 transfected in HEK293 cells co-transfected with chimeric Gqi9 incubated for 30 mins by IP-one HTRF assay. Type of data set: functional, cell-based.
Data set [14] has as its target Metabotropic glutamate receptor 4 (Rattus norvegicus) (UniProt P31423). In words: Antagonist activity at rat mGlu4 transfected in HEK293 cells co-transfected with chimeric Gqi9 incubated for 30 mins by IP-one HTRF assay. In kind it is functional, cell-based. In short, it runs like this: (§3)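 Rat group II/III receptor co-electroporated into HEK293 with chimeric Gqi9 and EAAC1 transporter, serum-free medium ≥2 h pre-assay. At 24 h post-transfection, Krebs wash, then 30 min compound exposure with 50 mM LiCl. IP1 accumulation quantified by HTRF kit, at least duplicate runs, mean of 2–5 experiments.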

Data set [15] addresses Metabotropic glutamate receptor 5 (Rattus norvegicus) (UniProt P31424). Put plainly: Antagonist activity at rat mGlu5 transfected in HEK293 cells by IP-one HTRF assay. Type of data set: functional, cell-based. In short, it runs like this: as §2
For data set [16], the target named is Metabotropic glutamate receptor 6 (Rattus norvegicus) (UniProt P35349). In words: Antagonist activity at rat mGlu6 transfected in HEK293 cells co-transfected with chimeric Gqi9 incubated for 30 mins by IP-one HTRF assay. Type of data set: functional, cell-based. In short, it runs like this:
as §3

In data set [17] the target is Metabotropic glutamate receptor 7 (Rattus norvegicus) (UniProt P35400). In words: Antagonist activity at rat mGlu7 transfected in HEK293 cells co-transfected with chimeric Gqi9 incubated for 30 mins by IP-one HTRF assay. Type of data set: functional, cell-based. The procedure, abridged:
as §3

The target in data set [18] is Metabotropic glutamate receptor 8 (Rattus norvegicus) (UniProt P70579). In words: Antagonist activity at rat mGlu8 transfected in HEK293 cells co-transfected with chimeric Gqi9 incubated for 30 mins by IP-one HTRF assay. Type of data set: functional, cell-based. In short, it runs like this: as §3
Data set [19] addresses Metabotropic glutamate receptor 1 (Rattus norvegicus, UniProt P23385). In words: Agonist activity at rat mGlu1 transfected in HEK293 cells by IP-one HTRF assay. In kind it is functional, cell-based. The procedure, abridged:
as §2

For data set [20], the target named is Metabotropic glutamate receptor 5 (Rattus norvegicus, UniProt P31424). In words: Agonist activity at rat mGlu5 transfected in HEK293 cells by IP-one HTRF assay. In kind it is functional, cell-based. As to conditions: read-out: EC50. In short, it runs like this:
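HEK293 cells transiently electroporated with rat receptor plasmid plus the high-affinity Glu transporter EAAC1. Cells were grown in DMEM with 10% FBS and seeded on polyornithine-coated wells at 150 000 cells/well. Medium was switched to serum-free Glutamax DMEM ≥2 h before assay. At 24 h cells were washed in Krebs buffer and stimulated 30 min with agonist plus 50 mM LiCl. IP1 read by IP-One HTRF; ≥ duplicates.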

Data set [21] deals with T1, Metabotropic glutamate receptor 2. Put plainly: Agonist activity at rat mGlu2 transfected in HEK293 cells co-transfected with chimeric Gqi9 incubated for 30 mins by IP-one HTRF assay. Type of data set: functional, cell-based. In short, it runs like this: as §3
The target of data set [22] is T2, Metabotropic glutamate receptor 3. Put plainly: Agonist activity at rat mGlu3 transfected in HEK293 cells co-transfected with chimeric Gqi9 incubated for 30 mins by IP-one HTRF assay. Type of data set: functional, cell-based.
The target in data set [23] is Metabotropic glutamate receptor 4 (Rattus norvegicus, UniProt P31423). Put plainly: Agonist activity at rat mGlu4 transfected in HEK293 cells co-transfected with chimeric Gqi9 incubated for 30 mins by IP-one HTRF assay. Type of data set: functional, cell-based. The procedure, abridged:
as §3

Data set [24] concerns the target Metabotropic glutamate receptor 6 (Rattus norvegicus, UniProt P35349). In words: Agonist activity at rat mGlu6 transfected in HEK293 cells co-transfected with chimeric Gqi9 incubated for 30 mins by IP-one HTRF assay. In kind it is functional, cell-based. In short, it runs like this: as §3
The target of data set [25] is Metabotropic glutamate receptor 7 (Rattus norvegicus, UniProt P35400). Put plainly: Agonist activity at rat mGlu7 transfected in HEK293 cells co-transfected with chimeric Gqi9 incubated for 30 mins by IP-one HTRF assay. In kind it is functional, cell-based. In short, it runs like this: as §3
Data set [26] deals with Metabotropic glutamate receptor 8 (Rattus norvegicus, UniProt P70579). In words: Agonist activity at rat mGlu8 transfected in HEK293 cells co-transfected with chimeric Gqi9 incubated for 30 mins by IP-one HTRF assay. Type of data set: functional, cell-based. The procedure, abridged:
as §3

For data set [27], the species on record is Rattus norvegicus. Put plainly: Selectivity ratio of EC50 for rat mGlu3 to EC50 for rat Glu2.
Data set [28] concerns the target T1, Metabotropic glutamate receptor 2. Put plainly: Agonist activity at SNAP tagged rat mGlu2 transfected HEK293 cells by TR-FRET assay. In kind it is functional, cell-based.
Data set [29] shares this target. Put plainly: Agonist activity at SNAP tagged rat mGlu2 transfected HEK293 cells preincubated with antagonist LY-341495 followed by compound addition by TR-FRET assay. In kind it is functional, cell-based.
Data set [30] has as its target T2, Metabotropic glutamate receptor 3. Put plainly: Agonist activity at SNAP tagged rat mGlu3 transfected HEK293 cells preincubated with antagonist LY-341495 followed by compound addition by TR-FRET assay. In kind it is functional, cell-based.
The species named for data set [31] is Rattus norvegicus. In words: Selectivity ratio of EC50 for SNAP tagged rat mGlu3 to EC50 for SNAP tagged rat mGlu2. In short, it runs like this:
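Ratio of EC50 at SNAP-tagged rat mGlu3 to mGlu2, both measured by TR-FRET conformational assay in HEK293 after LY341495 preincubation and washing; Lumi4-Tb/Green labeling, 337 nm excitation, 620/520 nm emission.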

The nature of data set [32]: Cmax in CSF of C57BL/6 mouse at 100 mg/kg, po by LC-MS/MS analysis. In kind it is ADME, organism-based, Cerebrospinal fluid.
Data set [33] can be described thus: Cmax in C57BL/6 mouse plasma at 100 mg/kg, po by LC-MS/MS analysis. In kind it is ADME, organism-based.
Data set [34] in a line: Cmax in C57BL/6 mouse brain at 100 mg/kg, po by LC-MS/MS analysis. In kind it is ADME, organism-based.
Data set [35] can be described thus: Half life in C57BL/6 mouse plasma at 100 mg/kg, po by LC-MS/MS analysis. In kind it is ADME, organism-based.
Data set [36] in a line: Half life in C57BL/6 mouse brain at 100 mg/kg, po by LC-MS/MS analysis. In kind it is ADME, organism-based.

Data on four molecules can be found in ChEMBL document CHEMBL5537160, “Design, Synthesis, Pharmacology, and In Silico Studies of (1S,2S,3S)-2-((S)-Amino(carboxy)methyl)-3-(carboxymethyl)cyclopropane-1-carboxylic Acid (LBG30300): A Picomolar Potency Subtype-Selective mGlu2 Receptor Agonist” (J Med Chem, 2024).

SMILES strings stand for the structures. Active and inactive are the calls of the source.

T1 sequence (P31421 whole entry): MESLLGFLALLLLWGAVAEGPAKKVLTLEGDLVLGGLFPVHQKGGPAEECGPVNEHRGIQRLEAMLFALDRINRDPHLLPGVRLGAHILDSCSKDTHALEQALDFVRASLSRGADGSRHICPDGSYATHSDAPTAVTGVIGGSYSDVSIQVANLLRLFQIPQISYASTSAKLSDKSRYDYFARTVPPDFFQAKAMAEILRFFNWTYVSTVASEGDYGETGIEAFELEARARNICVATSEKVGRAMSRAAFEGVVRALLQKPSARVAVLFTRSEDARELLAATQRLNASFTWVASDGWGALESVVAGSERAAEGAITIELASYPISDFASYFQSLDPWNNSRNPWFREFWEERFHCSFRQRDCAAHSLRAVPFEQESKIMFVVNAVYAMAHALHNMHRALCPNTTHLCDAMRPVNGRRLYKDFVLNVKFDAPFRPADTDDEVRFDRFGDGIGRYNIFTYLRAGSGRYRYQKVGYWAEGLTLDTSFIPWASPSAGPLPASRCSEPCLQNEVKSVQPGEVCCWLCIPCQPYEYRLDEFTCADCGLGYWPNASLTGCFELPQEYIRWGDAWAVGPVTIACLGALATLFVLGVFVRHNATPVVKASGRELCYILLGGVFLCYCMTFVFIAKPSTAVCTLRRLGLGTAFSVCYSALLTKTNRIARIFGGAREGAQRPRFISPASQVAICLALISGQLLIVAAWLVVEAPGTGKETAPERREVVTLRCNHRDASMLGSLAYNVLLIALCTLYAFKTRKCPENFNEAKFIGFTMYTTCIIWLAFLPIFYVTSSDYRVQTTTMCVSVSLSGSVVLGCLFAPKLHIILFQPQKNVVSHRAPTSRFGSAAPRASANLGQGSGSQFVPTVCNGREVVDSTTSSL
T2 sequence (P31422 whole entry): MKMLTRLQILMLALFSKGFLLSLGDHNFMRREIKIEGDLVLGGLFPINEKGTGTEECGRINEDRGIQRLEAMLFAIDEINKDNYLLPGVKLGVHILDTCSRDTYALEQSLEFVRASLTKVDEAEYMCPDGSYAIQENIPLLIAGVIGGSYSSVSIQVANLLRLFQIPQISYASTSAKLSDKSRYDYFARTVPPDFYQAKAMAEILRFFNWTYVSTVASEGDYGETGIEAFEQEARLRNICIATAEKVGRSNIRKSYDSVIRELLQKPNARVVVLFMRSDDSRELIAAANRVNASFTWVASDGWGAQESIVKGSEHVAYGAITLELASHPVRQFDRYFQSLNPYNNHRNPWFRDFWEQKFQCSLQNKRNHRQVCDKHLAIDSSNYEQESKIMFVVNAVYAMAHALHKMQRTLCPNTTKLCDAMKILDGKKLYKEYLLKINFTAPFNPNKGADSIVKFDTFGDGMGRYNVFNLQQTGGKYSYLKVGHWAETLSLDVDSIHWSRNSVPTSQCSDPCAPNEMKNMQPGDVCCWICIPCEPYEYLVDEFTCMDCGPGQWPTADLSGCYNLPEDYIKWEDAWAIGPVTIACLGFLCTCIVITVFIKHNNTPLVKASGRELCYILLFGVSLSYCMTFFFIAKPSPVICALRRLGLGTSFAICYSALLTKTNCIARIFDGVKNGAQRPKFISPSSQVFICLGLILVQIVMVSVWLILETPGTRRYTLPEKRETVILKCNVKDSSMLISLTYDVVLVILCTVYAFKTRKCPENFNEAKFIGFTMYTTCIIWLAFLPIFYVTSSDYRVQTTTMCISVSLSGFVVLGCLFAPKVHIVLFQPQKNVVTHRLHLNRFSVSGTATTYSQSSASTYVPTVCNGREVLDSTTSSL
Sequence of Metabotropic glutamate receptor 6 (P35349 whole entry): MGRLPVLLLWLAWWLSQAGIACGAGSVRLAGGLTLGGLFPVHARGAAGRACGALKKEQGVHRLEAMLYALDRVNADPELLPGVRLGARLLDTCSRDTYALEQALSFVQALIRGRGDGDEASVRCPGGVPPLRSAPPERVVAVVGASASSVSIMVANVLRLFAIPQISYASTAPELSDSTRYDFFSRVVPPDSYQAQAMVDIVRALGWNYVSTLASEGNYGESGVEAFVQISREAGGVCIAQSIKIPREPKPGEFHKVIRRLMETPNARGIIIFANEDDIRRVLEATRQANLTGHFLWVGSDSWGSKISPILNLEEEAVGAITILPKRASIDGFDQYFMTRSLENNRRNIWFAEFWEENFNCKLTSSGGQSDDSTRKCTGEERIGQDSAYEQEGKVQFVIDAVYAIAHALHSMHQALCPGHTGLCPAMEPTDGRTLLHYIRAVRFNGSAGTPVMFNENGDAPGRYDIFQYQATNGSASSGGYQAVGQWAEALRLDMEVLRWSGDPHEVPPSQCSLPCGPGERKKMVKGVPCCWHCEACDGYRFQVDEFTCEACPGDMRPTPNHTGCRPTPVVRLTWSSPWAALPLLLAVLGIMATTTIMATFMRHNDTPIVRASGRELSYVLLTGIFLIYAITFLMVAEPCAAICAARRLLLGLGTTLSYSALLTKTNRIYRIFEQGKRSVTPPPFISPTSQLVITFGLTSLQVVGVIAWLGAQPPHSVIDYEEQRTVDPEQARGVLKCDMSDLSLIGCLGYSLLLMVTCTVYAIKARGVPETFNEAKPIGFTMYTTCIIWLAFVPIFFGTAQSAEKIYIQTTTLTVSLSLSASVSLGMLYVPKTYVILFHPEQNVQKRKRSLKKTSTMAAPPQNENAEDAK
Sequence of Metabotropic glutamate receptor 6 (Rattus norvegicus) (P35349 whole entry): as above
Sequence of Metabotropic glutamate receptor 5 (Rattus norvegicus) (P31424 21-1203 limits assumed): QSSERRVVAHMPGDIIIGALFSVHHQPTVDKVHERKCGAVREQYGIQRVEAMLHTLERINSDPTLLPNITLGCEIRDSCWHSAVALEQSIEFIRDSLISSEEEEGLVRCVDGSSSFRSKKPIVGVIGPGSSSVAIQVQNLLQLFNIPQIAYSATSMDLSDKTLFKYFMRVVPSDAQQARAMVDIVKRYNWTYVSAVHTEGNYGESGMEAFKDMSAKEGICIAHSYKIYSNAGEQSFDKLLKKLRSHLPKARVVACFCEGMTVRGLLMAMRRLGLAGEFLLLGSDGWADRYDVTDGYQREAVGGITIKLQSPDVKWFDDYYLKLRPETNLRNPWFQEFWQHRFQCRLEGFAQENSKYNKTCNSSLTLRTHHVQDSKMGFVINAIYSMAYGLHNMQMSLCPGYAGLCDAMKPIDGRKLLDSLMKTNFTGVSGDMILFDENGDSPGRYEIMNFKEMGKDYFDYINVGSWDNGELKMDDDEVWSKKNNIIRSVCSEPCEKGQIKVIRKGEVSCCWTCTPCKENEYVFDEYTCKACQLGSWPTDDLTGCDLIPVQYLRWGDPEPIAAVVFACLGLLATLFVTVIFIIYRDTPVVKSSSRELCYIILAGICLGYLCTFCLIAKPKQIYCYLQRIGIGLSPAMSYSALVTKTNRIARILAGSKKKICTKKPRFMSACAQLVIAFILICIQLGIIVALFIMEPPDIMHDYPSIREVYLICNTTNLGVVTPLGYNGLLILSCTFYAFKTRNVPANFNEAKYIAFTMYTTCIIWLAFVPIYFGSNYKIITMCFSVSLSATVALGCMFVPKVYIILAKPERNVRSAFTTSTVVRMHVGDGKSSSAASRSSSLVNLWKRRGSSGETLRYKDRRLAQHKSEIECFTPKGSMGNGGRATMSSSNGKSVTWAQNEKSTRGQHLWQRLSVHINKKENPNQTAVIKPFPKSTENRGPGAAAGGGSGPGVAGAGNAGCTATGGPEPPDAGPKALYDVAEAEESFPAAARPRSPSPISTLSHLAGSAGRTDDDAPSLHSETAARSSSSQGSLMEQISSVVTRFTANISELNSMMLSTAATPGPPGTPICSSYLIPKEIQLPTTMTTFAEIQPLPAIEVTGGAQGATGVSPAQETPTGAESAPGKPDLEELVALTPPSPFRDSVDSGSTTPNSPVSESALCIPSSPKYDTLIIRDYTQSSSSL
Sequence of Metabotropic glutamate receptor 7 (Rattus norvegicus) (P35400 whole entry): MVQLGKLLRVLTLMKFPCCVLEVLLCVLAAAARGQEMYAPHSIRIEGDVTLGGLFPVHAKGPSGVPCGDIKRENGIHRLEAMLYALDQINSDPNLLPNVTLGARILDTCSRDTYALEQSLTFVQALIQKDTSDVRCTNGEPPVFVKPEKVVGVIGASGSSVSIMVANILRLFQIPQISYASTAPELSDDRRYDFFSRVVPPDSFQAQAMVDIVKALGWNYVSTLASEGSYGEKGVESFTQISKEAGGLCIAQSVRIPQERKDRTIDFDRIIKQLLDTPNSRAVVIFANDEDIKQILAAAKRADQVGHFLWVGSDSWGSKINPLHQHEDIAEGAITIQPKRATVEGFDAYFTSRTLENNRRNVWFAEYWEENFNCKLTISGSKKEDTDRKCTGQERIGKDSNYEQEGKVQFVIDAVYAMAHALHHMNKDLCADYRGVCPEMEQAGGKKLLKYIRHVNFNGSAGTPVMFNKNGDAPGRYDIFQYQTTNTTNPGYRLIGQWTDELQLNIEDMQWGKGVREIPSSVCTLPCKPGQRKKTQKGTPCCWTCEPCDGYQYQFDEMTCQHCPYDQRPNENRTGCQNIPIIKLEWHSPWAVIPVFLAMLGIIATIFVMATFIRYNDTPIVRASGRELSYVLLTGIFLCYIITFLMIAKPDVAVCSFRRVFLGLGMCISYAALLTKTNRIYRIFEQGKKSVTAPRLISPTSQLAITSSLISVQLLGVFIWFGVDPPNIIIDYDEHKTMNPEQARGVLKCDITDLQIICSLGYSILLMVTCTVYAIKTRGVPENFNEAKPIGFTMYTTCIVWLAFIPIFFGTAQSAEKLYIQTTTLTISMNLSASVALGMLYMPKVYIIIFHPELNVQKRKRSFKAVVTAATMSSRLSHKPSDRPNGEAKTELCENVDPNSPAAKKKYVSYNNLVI
Sequence of Metabotropic glutamate receptor 7 (P35400 whole entry): as above

For `N[C@H](C(=O)O)[C@H]1[C@@H](CO)[C@@H]1C(=O)O`, the EC50 in data set [1] is 4 nM; in data set [2] it was 7 nM.
Consider `Cl.N[C@H](C(=O)O)[C@H]1[C@H](CC(=O)O)[C@@H]1C(=O)O`, for which the Cmax (usually the maximum level reached in the sampled fluid or tissue) in data set [3] amounted to 5360 ng/mL; in [4] it was 583 ng/mL; in data set [5] it was 50 ng/mL; in data set [6], 86 ng/g; in data set [7], 75 ng/g; in data set [8], 68 ng/g. Also, the half-life (usually the time needed for the level to fall by half in the phase considered) in data set [9] was 0.5 h. For the same molecule, in [10], the Kp uu came out at 0.02. The outcome in [11], in [12], in data set [13], in data set [14], in data set [15] and in [16] was inactive. Also, the result in [17] and in data set [18] was inactive. In addition, the EC50 was above 30000 nM in data set [19]; above 30000 nM in data set [20]; 1 nM in [21] (read-out: EC50); 0.575 nM in data set [21] (read-out: pEC50 (converted)); 373 nM in data set [22]; 110 nM in data set [23] (read-out: EC50). For the same molecule, the EC50 in data set [23] (read-out: pEC50 (converted)) is 35.5 nM; in [24] (read-out: EC50) it was 280 nM; in data set [24] (read-out: pEC50 (converted)) it was 245 nM; in [25], above 30000 nM; in data set [26] (read-out: EC50) it was 97 nM; in [26] (read-out: pEC50 (converted)), 35.5 nM. Further, the EC50 is 13 nM in data set [28] (read-out: EC50), 22.4 nM in data set [28] (read-out: pEC50 (converted)), 22 nM in [29] and 11500 nM in data set [30]. Besides, the values for the Ratio EC50 in the data set listed under Rattus norvegicus [27] and in the data set listed under Rattus norvegicus [31] were 620 and 513, respectively.
Consider `N[C@@]1(C(=O)O)CO[C@H]2[C@H](C(=O)O)[C@H]21` [LY-379268], for which the result in [11], in data set [12], in data set [13], in [14], in data set [15] and in [16] was inactive. The result in [17] and in [18] was inactive. Moreover, the EC50 in data set [21] (read-out: EC50) was 1 nM; in [22] it was 10 nM.
Turning to `N[C@@]1(C(=O)O)CC[C@H]2[C@H](C(=O)O)[C@H]21`, the Cmax in [32] was 14 ng/g; in data set [33], 2120 ng/mL; in data set [34], 76 ng/g. Moreover, the half-life is 6.8 h in data set [35] and 69 h in [36]. Besides, the EC50 in [30] worked out at 4800 nM; in data set [2], 27 nM.
